Published values pooled from the literature.
Lines come from different studies, so protocols differ.
Target: Uncharacterized serine/threonine-protein kinase SBK3 (SBK3, Homo sapiens, UniProt P0C264)
One construct used (P0C264 1-359): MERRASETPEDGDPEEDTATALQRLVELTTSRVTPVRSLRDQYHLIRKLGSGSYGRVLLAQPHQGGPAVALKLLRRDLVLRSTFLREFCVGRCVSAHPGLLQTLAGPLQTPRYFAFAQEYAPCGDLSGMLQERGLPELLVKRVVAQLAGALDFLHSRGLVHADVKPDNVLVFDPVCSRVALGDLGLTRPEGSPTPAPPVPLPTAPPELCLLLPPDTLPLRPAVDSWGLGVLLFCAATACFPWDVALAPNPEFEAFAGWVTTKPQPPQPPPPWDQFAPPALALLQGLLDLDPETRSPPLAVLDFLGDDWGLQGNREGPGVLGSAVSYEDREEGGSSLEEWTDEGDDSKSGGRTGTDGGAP

read-out	method	concentration	remaining binding [%]	SMILES
binding		1 µM	100	CN(C)c1nccc(-c2cnn3ncccc23)n1
binding	competition with immobilised ligand	1 µM	87	C=CC(=O)N1CCC(C(=O)NCC(=O)N2CCN(c3nc(-c4cnc(N)nc4C(F)F)nc(N4CCOCC4)n3)CC2)CC1
binding	competition with immobilised ligand	1 µM	100	COc1cnc(Nc2cccc(S(N)(=O)=O)c2)nc1N1CCN(c2ccccc2)CC1
binding	competition with immobilised ligand	1 µM	86	O=C(c1ccc(Nc2ncc(Cl)c(-c3cc4ccccc4s3)n2)cc1)N1CCC(N2CCCC2)CC1
binding	competition with immobilised ligand	1 µM	68	O=C(NCC1CCOCC1)c1n[nH]cc1NC(=O)c1c(F)cccc1F
binding	competition with immobilised ligand	10 µM	33	c1cncc(-c2cccc(Nc3nccc(NC4CCCCC4)n3)c2)c1
binding		1 µM	100	N[C@@H]1CCN(c2nccc(-c3cnn4ncccc34)n2)C1
cell-free assay	competition with immobilised ligand	1 µM	93	O=S(=O)(NC1CCC(c2cc(F)ccc2F)(S(=O)(=O)c2ccc(Cl)cc2)CC1)C(F)(F)F (centres unmarked)
binding		1 µM	100	CN(c1nccc(-c2cnn3ncccc23)n1)C1CC1
cell-free assay	competition with immobilised ligand	1 µM	100	CCCCN(CCCC)C(=O)CN1C[C@@H](c2cc(OC)c3c(c2)OCO3)[C@H](C(=O)O)[C@H]1CC(C)(C)CCC
binding	competition with immobilised ligand	1 µM	91	O=C(NCCCN1CCOCC1)c1ccc(Nc2nccc(-c3cc4ccccc4s3)n2)cc1
binding	competition with immobilised ligand	1 µM	64	COc1cnc(Nc2cccc(S(N)(=O)=O)c2)nc1N1CCN(c2ccccc2)C(=O)C1
cell-free assay	competition with immobilised ligand	0.1 µM	79	Cn1nc(C(=O)NCc2ccc(C(=O)O)cc2)cc1-c1ccc2[nH]ccc2c1
binding		1 µM	99	C[C@@H]1CCN(c2nccc(-c3cnn4ncccc34)n2)C1
cell-free assay	competition with immobilised ligand	1 µM	70	O=C(Nc1ccc(Oc2ccc(F)cc2)cc1)N1CCc2ncccc2[C@H]1c1ccc(F)cc1
binding		1 µM	100	F[C@@H]1CCN(c2nccc(-c3cnn4ncccc34)n2)C1
cell-free assay	competition with immobilised ligand	1 µM	100	CS(=O)(=O)c1cc(C2(NC(=O)c3cncc4c3cnn4-c3ccc(F)cc3)CC2)ccn1
binding		1 µM	74	CN(C)c1ncc(F)c(-c2cnn3ncccc23)n1
cell-free assay	competition with immobilised ligand	1 µM	81	CO[C@@H](C)c1c(Nc2ccc([C@@H](N(C)C(=O)C3CCS(=O)(=O)CC3)C(F)(F)F)cc2)cnc2cc(Cl)nn12
binding	competition with immobilised ligand	1 µM	79	O=C(NCCCN1CCOCC1)c1ccc(Nc2ncc(Cl)c(-c3ccc(Cl)s3)n2)cc1
